In paper PMC8154016 (ACS Omega, 2021):

Key:
[1] = tested on: A549 (lung) cancer cell line; test: MTT assay, cell viability and IC50, A549; assay type: cell-based; conditions: Homo sapiens; for viability: A549, 48 h, read-out: Cell viability (%) A549 (lung), 100 μg/μL concentration of compound, 48 h, MTT, mean ± SD in triplicate
Outline: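 A549 human lung cancer cells were grown in DMEM with 10% FBS and 1% penicillin–streptomycin at 37 °C in humidified 5% CO2. Cells were seeded in 96-well plates and exposed for 48 h to serial dilutions of the test compound in DMSO (<1% final). MTT (5 mg/mL solution as added) was applied for 240 min at 37 °C. Formazan was dissolved in DMSO and A490 read for % viability. Triplicate; mean ± SD.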

[2] = tested on: MCF-7 (breast) cancer cell line; test: MTT assay, cell viability, MCF-7; assay type: cell-based; conditions: Homo sapiens, MCF7, 48 h, read-out: Cell viability (%) MCF-7 (breast), 100 μg/μL concentration of compound, 48 h, MTT, mean ± SD in triplicate
Outline: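 Human MCF-7 breast cancer cells grown in DMEM with 10% FBS and 1% penicillin–streptomycin at 37 °C, 5% CO2, humidified. Test compound in DMSO (under 1% final) added at various dilutions for 48 h. MTT (5 mg/mL stock) then added for 240 min at 37 °C. Formazan dissolved in DMSO and absorbance read at 490 nm. Percent viability calculated; triplicate, mean ± SD.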

SMILES: Cn1c(=O)c2c(ncn2Cc2nnc(SCC(=O)Nc3ccc(F)cc3)n2-c2ccccc2)n(C)c1=O [Compound 11e, 2-(5-((1,3-Dimethyl-2,6-dioxo-2,3-dihydro-1H-purin-7(6H)-yl)methyl)-4-phenyl-4H-1,2,4-triazol-3-ylthio)-N-(4-fluorophenyl)acetamide]
- viability [1]: 52.1 ± 3.66%
- viability [2]: 54.8 ± 4.88%

SMILES: Cc1ccc(NC(=O)CSc2nnc(Cn3cnc4c3c(=O)n(C)c(=O)n4C)n2-c2ccccc2)c(C)c1 [Compound 11c, 2-(5-((1,3-Dimethyl-2,6-dioxo-2,3-dihydro-1H-purin-7(6H)-yl)methyl)-4-phenyl-4H-1,2,4-triazol-3-ylthio)-N-(2,4-dimethylphenyl)acetamide]
- viability [1]: 26.1 ± 1.86%
- viability [2]: 38.7 ± 2.07%

SMILES: Cc1ccc(NC(=O)CSc2nnc(Cn3cnc4c3c(=O)n(C)c(=O)n4C)n2-c2ccccc2)cc1 [Compound 11g, 2-(5-((1,3-Dimethyl-2,6-dioxo-2,3-dihydro-1H-purin-7(6H)-yl)methyl)-4-phenyl-4H-1,2,4-triazol-3-ylthio)-N-p-tolylacetamide]
- viability [1]: 21.7 ± 1.6%
- IC50 ([1]; A549, read-out: IC50 (μM) A549 (lung)): 1.25 ± 1.6 µM
- viability [2]: 31.8 ± 3.16%

SMILES: Cn1c(=O)c2c(ncn2CC(=O)O)n(C)c1=O [Acefylline, Theophylline-7-acetic acid, reference compound]
- viability [2]: 86.3 ± 11.8%

SMILES: Cc1ccc(NC(=O)CSc2nnc(Cn3cnc4c3c(=O)n(C)c(=O)n4C)n2-c2ccccc2)cc1C [Compound 11h, 2-(5-((1,3-Dimethyl-2,6-dioxo-2,3-dihydro-1H-purin-7(6H)-yl)methyl)-4-phenyl-4H-1,2,4-triazol-3-ylthio)-N-(3,4-dimethylphenyl)acetamide]
- viability [1]: 55.4 ± 4.6%
- viability [2]: 33.2 ± 2.77%

SMILES: Cn1c(=O)c2c(ncn2Cc2nnc(SCC(=O)Nc3ccccc3Cl)n2-c2ccccc2)n(C)c1=O [Compound 11f, N-(2-Chlorophenyl)-2-(5-((1,3-dimethyl-2,6-dioxo-2,3-dihydro-1H-purin-7(6H)-yl)methyl)-4-phenyl-4H-1,2,4-triazol-3-ylthio)acetamide]
- viability [1]: 55.4 ± 4.11%
- viability [2]: 72.8 ± 6.35%

SMILES: Cn1c(=O)c2c(ncn2Cc2nnc(SCC(=O)Nc3ccccc3)n2-c2ccccc2)n(C)c1=O [Compound 11a, 2-(5-((1,3-Dimethyl-2,6-dioxo-2,3-dihydro-1H-purin-7(6H)-yl)methyl)-4-phenyl-4H-1,2,4-triazol-3-ylthio)-N-phenylacetamide]
- viability [1]: 59.6 ± 1.36%
- viability [2]: 34.7 ± 2.49%

SMILES: Cn1c(=O)c2c(ncn2Cc2nnc(SCC(=O)Nc3ccc(Cl)cc3Cl)n2-c2ccccc2)n(C)c1=O [Compound 11b, N-(2,4-Dichlorophenyl)-2-(5-((1,3-dimethyl-2,6-dioxo-2,3-dihydro-1H-purin-7(6H)-yl)methyl)-4-phenyl-4H-1,2,4-triazol-3-ylthio)acetamide]
- viability [1]: 52.6 ± 5.07%
- viability [2]: 69.4 ± 7.05%

SMILES: Cn1c(=O)c2c(ncn2Cc2nnc(SCC(=O)Nc3ccc(Cl)c(Cl)c3)n2-c2ccccc2)n(C)c1=O [Compound 11d, N-(3,4-Dichlorophenyl)-2-(5-((1,3-dimethyl-2,6-dioxo-2,3-dihydro-1H-purin-7(6H)-yl)methyl)-4-phenyl-4H-1,2,4-triazol-3-ylthio)acetamide]
- viability [1]: 46.2 ± 1.42%
- viability [2]: 38.1 ± 4.04%

SMILES: Cn1c(=O)c2c(ncn2Cc2nnc(SCC(=O)Nc3ccccc3F)n2-c2ccccc2)n(C)c1=O [Compound 11j, 2-(5-((1,3-Dimethyl-2,6-dioxo-2,3-dihydro-1H-purin-7(6H)-yl)methyl)-4-phenyl-4H-1,2,4-triazol-3-ylthio)-N-(2-fluorophenyl)acetamide]
- viability [1]: 67.5 ± 4.27%
- viability [2]: 63.7 ± 3.54%
